Columns and labels:
Rattus norvegicus [1] = experiment: Antiinflammatory activity against carrageenan-induced paw edema in Sprague-Dawley rat assessed as inhibition of paw volume at 30 mg/kg, po measured 180 mins post challenge by plethysmometer; assay type: functional; settings: 3 h
Rattus norvegicus [2] = experiment: Antiinflammatory activity against carrageenan-induced paw edema in Sprague-Dawley rat assessed as paw volume at 30 mg/kg, po measured 120 mins post challenge by plethysmometer (reference value: 1.13 +/- 0.04 ml); assay type: functional
Rattus norvegicus [3] = experiment: Antiinflammatory activity against carrageenan-induced paw edema in Sprague-Dawley rat assessed as paw volume at 30 mg/kg, po measured 60 mins post challenge by plethysmometer (reference value: 0.90 +/- 0.03 ml); assay type: functional
Rattus norvegicus [4] = experiment: Antiinflammatory activity against carrageenan-induced paw edema in Sprague-Dawley rat assessed as inhibition of paw volume at 20 mg/kg, po measured 180 mins post challenge by plethysmometer; assay type: functional; settings: 3 h
Rattus norvegicus [5] = experiment: Antiinflammatory activity against carrageenan-induced paw edema in Sprague-Dawley rat assessed as paw volume at 20 mg/kg, po measured 120 mins post challenge by plethysmometer (reference value: 1.13 +/- 0.04 ml); assay type: functional
Rattus norvegicus [6] = experiment: Antiinflammatory activity against carrageenan-induced paw edema in Sprague-Dawley rat assessed as paw volume at 20 mg/kg, po measured 60 mins post challenge by plethysmometer (reference value: 0.90 +/- 0.03 ml); assay type: functional
Rattus norvegicus [7] = experiment: Antiinflammatory activity against carrageenan-induced paw edema in Sprague-Dawley rat assessed as inhibition of paw volume at 10 mg/kg, po measured 180 mins post challenge by plethysmometer; assay type: functional; settings: 3 h
Rattus norvegicus [8] = experiment: Antiinflammatory activity against carrageenan-induced paw edema in Sprague-Dawley rat assessed as paw volume at 10 mg/kg, po measured 120 mins post challenge by plethysmometer (reference value: 1.13 +/- 0.04 ml); assay type: functional
Rattus norvegicus [9] = experiment: Antiinflammatory activity against carrageenan-induced paw edema in Sprague-Dawley rat assessed as paw volume at 10 mg/kg, po measured 60 mins post challenge by plethysmometer (reference value: 0.90 +/- 0.03 ml); assay type: functional
Rattus norvegicus [10] = experiment: Antiulcerogenic activity in pylorus ligation-induced gastric ulcer Sprague-Dawley rat model assessed as pH of gastric juice at 7.2 mg/kg, po for 3 days (Rvb =2.60 +/-0.55 ); assay type: functional
Rattus norvegicus [11] = experiment: Antiulcerogenic activity in pylorus ligation-induced gastric ulcer Sprague-Dawley rat model assessed as pH of gastric juice at 3.6 mg/kg, po for 3 days (Rvb =2.60 +/-0.55 ); assay type: functional
Rattus norvegicus [12] = experiment: Antiulcerogenic activity in pylorus ligation-induced gastric ulcer Sprague-Dawley rat model assessed as volume of gastric juice at 7.2 mg/kg, po for 3 days (Rvb =5.96 +/-0.80 ml ); assay type: functional
Rattus norvegicus [13] = experiment: Antiulcerogenic activity in pylorus ligation-induced gastric ulcer Sprague-Dawley rat model assessed as volume of gastric juice at 3.6 mg/kg, po for 3 days (Rvb =5.96 +/-0.80 ml ); assay type: functional
Rattus norvegicus [14] = experiment: Antiulcerogenic activity in pylorus ligation-induced gastric ulcer Sprague-Dawley rat model assessed as stomach peptic activity measuring tyrosine release for 4 hrs at 7.2 mg/kg, po for 3 days (Rvb =5.70 +/-2.40 ug/ml ); assay type: functional
Method in brief: (§1)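 Pylorus-ligated rat model as above (3-day oral dosing, 3.6 or 7.2 mg/kg, 5 h ligation). Gastric juice sample (0.1 ml) was incubated with 2.9 ml acid hemoglobin substrate (2.5 g/100 ml, pH 2.2) for 30 min at 37 °C. Reaction was stopped with ice-cold 0.6 M TCA and centrifuged. Liberated amino acids were read by Lowry, expressed as µg tyrosine/ml.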

Rattus norvegicus [15] = experiment: Antiulcerogenic activity in pylorus ligation-induced gastric ulcer Sprague-Dawley rat model assessed as stomach peptic activity measuring tyrosine release for 4 hrs at 3.6 mg/kg, po for 3 days (Rvb =5.70 +/-2.40 ug/ml ); assay type: functional; method in brief: as §1
Rattus norvegicus [16] = experiment: Antiulcerogenic activity in pylorus ligation-induced gastric ulcer Sprague-Dawley rat model assessed as stomach H+/K+-ATPase activity measuring Pi release per hour per mg protein at 7.2 mg/kg, po for 3 days (Rvb =11.44 +/-1.5 umol ); assay type: functional
Rattus norvegicus [17] = experiment: Antiulcerogenic activity in pylorus ligation-induced gastric ulcer Sprague-Dawley rat model assessed as stomach H+/K+-ATPase activity measuring Pi release per hour per mg protein at 3.6 mg/kg, po for 3 days (Rvb =11.44 +/-1.5 umol ); assay type: functional
Mus musculus [18] = experiment: Antiulcerogenic activity in ethanol-induced gastric ulcer Swiss albino mouse model assessed as inhibition of ulceration at 7.2 mg/kg administered intragastrically for 3 days relative to control; assay type: functional; settings: Stomach, po, 72 h, route intragastric
Method in brief: (§2)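 Mice, n = 6 per group, given 3.6 or 7.2 mg/kg, omeprazole 3.6 mg/kg, or vehicle (0.25% w/v carboxymethyl cellulose) for 3 days. After a 24 h fast, 90% ethanol (10 ml/kg) was given intragastrically. Animals were killed 1 h later. Stomachs were opened along the greater curvature and lesion lengths measured under a microscope.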

Mus musculus [19] = experiment: Antiulcerogenic activity in ethanol-induced gastric ulcer Swiss albino mouse model assessed as inhibition of ulceration at 3.6 mg/kg administered intragastrically for 3 days relative to control; assay type: functional; settings: Stomach, po, 72 h, route intragastric; method in brief: as §2
Mus musculus [20] = experiment: Antiulcerogenic activity in ethanol-induced gastric ulcer Swiss albino mouse model assessed as lesion length at 7.2 mg/kg administered intragastrically for 3 days; assay type: functional, Stomach; settings: route intragastric; method in brief: as §2
Mus musculus [21] = experiment: Antiulcerogenic activity in ethanol-induced gastric ulcer Swiss albino mouse model assessed as lesion length at 3.6 mg/kg administered intragastrically for 3 days; assay type: functional, Stomach; settings: route intragastric; method in brief: as §2
Rattus norvegicus [22] = experiment: Antiinflammatory activity against carrageenan-induced paw edema in po dosed Sprague-Dawley rat assessed as inhibition of paw volume measured 180 mins post challenge by plethysmometer; assay type: functional, organism-based

Compound | inhibition in vivo at 30 mg/kg (Rattus norvegicus [1]) [%] | Activity (Rattus norvegicus [2]) [mL] | Activity (Rattus norvegicus [3]) [mL] | inhibition in vivo at 20 mg/kg (Rattus norvegicus [4]) [%] | Activity (Rattus norvegicus [5]) [mL] | Activity (Rattus norvegicus [6]) [mL] | inhibition in vivo at 10 mg/kg (Rattus norvegicus [7]) [%] | Activity (Rattus norvegicus [8]) [mL] | Activity (Rattus norvegicus [9]) [mL] | pH (Rattus norvegicus [10]) | pH (Rattus norvegicus [11]) | Activity (Rattus norvegicus [12]) [mL] | Activity (Rattus norvegicus [13]) [mL] | Activity (Rattus norvegicus [14]) [µg/mL] | Activity (Rattus norvegicus [15]) [µg/mL] | Activity (Rattus norvegicus [16]) [µmol] | Activity (Rattus norvegicus [17]) [µmol] | inhibition in vivo at 7.2 mg/kg (Mus musculus [18]) [%] | inhibition in vivo at 3.6 mg/kg (Mus musculus [19]) [%] | Activity (Mus musculus [21]) [mm] | also measured
COc1ccnc(CNc2ccc3[nH]c(C)nc3c2)c1C | 55 | 0.65 | 0.64 | 52 | 0.69 | 0.69 | 11 | 0.9 | 0.7 |  |  |  |  |  |  |  |  |  |  |  | 
COc1ccnc(CNc2ccc3[nH]c(C)nc3c2)c1OC | 61 | 0.65 | 0.65 | 57 | 0.69 | 0.7 | 15 | 0.88 | 0.7 | 4.01 | 3.64 | 2.6 | 2.98 | 4.74 | 5.02 | 6.88 | 7.91 | 46.8 | 30 | 88 | Activity (Mus musculus [20]): 67 mm; inhibition (Rattus norvegicus [22]): Dose-dependent effect
Cc1nc2cc(NCc3ccccn3)ccc2[nH]1 | 45 | 1.03 | 0.87 | 32 | 1.08 | 0.9 | 10 | 1.08 | 0.97 |  |  |  |  |  |  |  |  |  |  |  | 
O=C([O-])Cc1ccccc1Nc1c(Cl)cccc1Cl.[Na+] [DICLOFENAC SODIUM] |  |  |  | 73 | 0.35 | 0.38 |  |  |  |  |  |  |  |  |  |  |  |  |  |  | 
COc1ccc2[nH]c([S+]([O-])Cc3ncc(C)c(OC)c3C)nc2c1 (configuration not stated) [OMEPRAZOLE] |  |  |  |  |  |  |  |  |  |  | 4.26 |  | 2.64 |  | 4.92 |  | 7.1 |  | 68.3 | 40 | 
Cc1nc2cc(NCc3ccccn3)ccc2n1C[C@@H](O)[C@H]1O[C@H](O)[C@@H](O)[C@H]1O | 52 | 0.64 | 0.63 | 47 | 0.69 | 0.68 | 8 | 0.89 | 0.69 | 4.41 | 4.04 | 2.3 | 2.4 | 4.44 | 4.72 | 6.02 | 6.91 | 54 | 46 | 68 | Activity (Mus musculus [20]): 58 mm
COc1c(C)cnc(CNc2ccc3[nH]c(C)nc3c2)c1C | 53 | 0.62 | 0.64 | 49 | 0.67 | 0.69 | 10 | 0.88 | 0.7 |  |  |  |  |  |  |  |  |  |  |  | 
COc1ccnc(CNc2ccc3c(c2)nc(C)n3C[C@@H](O)[C@H]2O[C@H](O)[C@@H](O)[C@H]2O)c1OC | 72 | 0.38 | 0.41 | 62 | 0.4 | 0.44 | 41 | 0.52 | 0.53 | 4.73 | 4.53 | 2.39 | 2.56 | 4.54 | 4.79 | 6.34 | 6.88 | 73 | 61 | 49 | Activity (Mus musculus [20]): 34 mm
COc1ccnc(CNc2ccc3c(c2)nc(C)n3C[C@@H](O)[C@H]2O[C@H](O)[C@@H](O)[C@H]2O)c1C | 58 | 0.64 | 0.63 | 53 | 0.68 | 0.68 | 22 | 0.88 | 0.68 | 4.31 | 4.1 | 2.24 | 2.31 | 4.34 | 4.62 | 6 | 6.78 | 66.6 | 57.9 | 53 | Activity (Mus musculus [20]): 42 mm
COc1c(C)cnc(CNc2ccc3c(c2)nc(C)n3C[C@@H](O)[C@H]2O[C@H](O)[C@@H](O)[C@H]2O)c1C | 56 | 0.43 | 0.49 | 50 | 0.48 | 0.5 | 36 | 0.64 | 0.61 | 4.39 | 4.14 | 2.38 | 2.48 | 4.56 | 4.8 | 6.62 | 7.01 | 76.2 | 62.6 | 47 | Activity (Mus musculus [20]): 30 mm
